Assay results as given in ChEMBL document CHEMBL1208725, “Prostaglandin phospholipid conjugates with unusual biophysical and cytotoxic properties” (Bioorg Med Chem Lett, 2010).
Calls of active or inactive are those of the source. No cut-off for these calls is given here.

How the values were obtained:
COLO 205 [1] = assay: Cytotoxicity against human COLO205 cells after 24 hrs by MTT assay; assay type: functional, cell-based; conditions: COLO 205, 24 h
In short: (§1)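 Colon cancer cells were incubated with the substances for 24 h. Viability was then read by MTT assay 48 h after incubation. IC₅₀ values are mean SD, n ≥ 3.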

HT-29 [2] = assay: Cytotoxicity against human HT-29 cells after 24 hrs by MTT assay; assay type: functional, cell-based; conditions: HT-29, 24 h; in short: as §1
[3] = Chemical stability of the compound in presence of snake venom secretory phospholipase A2 after 24 hrs by MALDI-TOF MS analysis; assay type: physicochemical
In short: (§2)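 Formulated lipid suspensions (extruded through a 100 nm filter) were incubated with purified snake venom sPLA₂ (Agkistrodon piscivorus piscivorus and Naja mossambica mossambica) with stirring at 37 °C. Samples were taken at 2, 24 and 48 h for MALDI-TOF MS. The matrix was DHB and CF₃COONa in methanol with DPPG as internal standard. Hydrolysis was estimated as conversion of the conjugate.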

COLO 205 [4] = assay: Induction of apoptosis in human COLO205 cells at 20 uM; assay type: functional, cell-based
COLO 205 [5] = assay: Induction of apoptosis in human COLO205 cells assessed as complete cell death at 100 uM; assay type: functional, cell-based
HT-29 [6] = assay: Cytotoxicity against human HT-29 cells after 24 hrs by MTT assay in presence of snake venom secretory phospholipase A2; assay type: functional, cell-based; conditions: HT-29, 24 h
[7] = tested on: secretory phospholipase A2; assay: Chemical stability of the compound in presence of snake venom secretory phospholipase A2 after 48 hrs by MALDI-TOF MS analysis; assay type: physicochemical; conditions: read-out: Stability; in short: as §2

Which results are given for CCCCC/C=C/C=C1\C(=O)C=C[C@H]1C/C=C/CCCC(=O)O[C@H](COC(=O)CCCCCCCCCCCCCCCCC)COP(=O)([O-])OC[C@@H](O)CO.[Na+]?
IC50 (COLO 205 [1]): 17 µM; IC50 (HT-29 [2]): 32 µM; Stability [3]: Unstable; Activity (COLO 205 [4]): Active; Activity (COLO 205 [5]): Active; IC50 (HT-29 [6]): 6.4 µM

Which IC50 (COLO 205 [1]) does the source give for CCCCC/C=C/C=C1\C(=O)C=C[C@H]1C/C=C/CCCC(=O)O[C@H](COCCCCCCCCCCCCCCCCCC)COP(=O)(O)OC[C@@H](O)CO here?
Its IC50 is 9 µM.

And the IC50 (HT-29 [2])?
Its IC50 is 6 µM.

What about the remaining at 48 h [7] of the same compound?
The remaining at 48 h was 70%.

And the Activity (COLO 205 [4])?
The Activity was “Active”.

What about the Activity (COLO 205 [5]) of the same compound?
Its Activity is “Active”.

And the IC50 (HT-29 [6])?
Its IC50 is 2.2 µM.

Which IC50 (COLO 205 [1]) does the source give for CCCCC/C=C/C=C1\C(=O)C=C[C@@H]1C/C=C/CCCC(=O)O here?
The IC50 was 4 µM.

What about the IC50 (HT-29 [2]) of the same compound?
Its IC50 is 1.6 µM.
